Data set [1] in a line: Ionization constant in presence of nitrogen. It counts as physicochemical. Conditions: read-out: pKa1. A digest of the protocol: (§1)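 pKa was determined by the Albert and Serjeant method, as the mean of three to four determinations.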
A short description of data set [2]: Ionization constant in presence of hydroxyl. It counts as physicochemical. Conditions: read-out: pKa2. The method, boiled down:
as §1

In data set [3] the test system is Rattus norvegicus. The data set is described as follows: In Vivo effect on concentration of HVA in rat striatum at 1 umol/kg. It counts as functional.
Data set [4] has as its system Rattus norvegicus. The data set is described as follows: In Vivo effect on concentration of DOPAC in rat striatum at 1 umol/kg. It counts as functional.
Data set [5] can be described thus: Partition coefficient in octanol-buffer at a pH 7.4. It is filed as physicochemical. A digest of the protocol:
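Distribution between 1-octanol and Na⁺/K⁺-phosphate buffer at pH 7.4, each phase presaturated with the other. Tubes were shaken closed and phases separated by centrifugation. Concentrations were measured by HPLC (C18) with electrochemical detection.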

The target of the next data set is D(2) dopamine receptor (Rattus norvegicus, UniProt P61169). The data set is described as follows: Potency to displace the specific in vitro binding of [3H]DP-5,6-ADTN to rat striatal membrane. Details: species or system Striatum. The method, boiled down: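 Homogenized, washed rat striatal membranes were incubated with [³H]-DP-5,6-ADTN. Nonspecific binding was defined with 10⁻⁶ M (+)-butaclamol. Competitor was tested over 10⁻¹¹–10⁻⁴ M, in triplicate.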

Data set [6] deals with Rattus norvegicus. The data set is described as follows: In Vivo effect on concentration of DOPAC in rat striatum at dose of 10 umol/kg administered intraperitoneally. It is filed as functional. The method, boiled down: (§2)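 Female Wistar-derived rats (180–220 g) were given drug ip in saline and killed by cervical dislocation 1 h later. Striata were frozen and homogenized in 0.1 M perchloric acid, then centrifuged (3000g, 7 °C, 15 min). DOPAC and HVA were purified on Sephadex G10, separated by RP18 HPLC with electrochemical detection, and expressed as % of control.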

The test system of data set [7] is Rattus norvegicus. The data set is described as follows: In Vivo effect on concentration of HVA in rat striatum at dose of 10 umol/kg administered intraperitoneally. It counts as functional. A digest of the protocol:
as §2

Data set [8] concerns Rattus norvegicus. The data set is described as follows: In Vivo effect of agonist on the induction of stereotypy (continuous sniffing behavior in rat) at 10 umol/kg.
The target of data set [9] is Dopamine D2 receptor (Bos taurus). The data set is described as follows: Potency to displace the specific in vitro binding of [3H]N-0437 to calf striatal membrane.
Data set [10] deals with Rattus norvegicus. The data set is described as follows: In Vivo effect of agonist on the induction of stereotypy (continuous sniffing behavior in rat) at 10 umol/kg; Inactive. It is filed as functional, organism-based.
The subject of data set [11] is Rattus norvegicus. The data set is described as follows: In Vivo effect on concentration of HVA in rat striatum at dose of 0.4 umol/kg administered intraperitoneally. It counts as functional.
For data set [12], the system named is Rattus norvegicus. The data set is described as follows: In Vivo effect of agonist on the induction of stereotypy (continuous sniffing behavior in rat) at 0.4 umol/kg. It is filed as functional.
Data set [13] concerns Rattus norvegicus. The data set is described as follows: In Vivo effect on concentration of DOPAC in rat striatum at dose of 0.4 umol/kg administered intraperitoneally. It is filed as functional.
Data set [14] concerns Rattus norvegicus. The data set is described as follows: In vivo effect on concentration of DOPAC in rat striatum at dose of 10 umol/kg administered intraperitoneally. It is filed as functional. The method, boiled down:
as §2

Data set [15] concerns Rattus norvegicus. As to the kind of experiment: In Vivo effect of agonist on the induction of stereotypy (continuous sniffing behavior in rat) ED50.

Structures are written as SMILES. The source made the active and inactive calls. The rule behind the calls is not given here.

Chain of D(2) dopamine receptor (P61169 whole entry): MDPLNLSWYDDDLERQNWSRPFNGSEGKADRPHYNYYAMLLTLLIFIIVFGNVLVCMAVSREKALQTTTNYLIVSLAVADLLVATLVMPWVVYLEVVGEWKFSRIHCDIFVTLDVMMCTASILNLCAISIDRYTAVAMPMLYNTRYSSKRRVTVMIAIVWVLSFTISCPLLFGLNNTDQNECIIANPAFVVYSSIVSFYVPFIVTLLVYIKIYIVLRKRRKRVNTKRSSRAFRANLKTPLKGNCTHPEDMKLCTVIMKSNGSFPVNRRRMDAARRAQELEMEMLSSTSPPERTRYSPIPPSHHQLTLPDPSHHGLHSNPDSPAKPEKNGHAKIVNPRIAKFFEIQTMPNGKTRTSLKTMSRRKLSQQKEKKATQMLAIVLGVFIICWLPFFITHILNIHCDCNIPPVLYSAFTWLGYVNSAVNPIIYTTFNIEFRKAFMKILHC

For the compound `CCCN(CCC)C1CCc2ccc(O)cc2C1` (stereo not given), the pKa in [1] came to 9.4; in data set [2], 10.7. The Control was determined as 56% with Rattus norvegicus [3] and 72% in the data set on Rattus norvegicus [4]. For the same compound, in data set [5], the pH-dependent lipophilicity (logD) – broadly, the decadic logarithm of the distribution of all forms, ionised or not, between an organic phase and buffer at a given pH – came out at 1.45.
As for `CCCN(CCC)C1COc2c(O)cccc2C1` (stereo not given), on D(2) dopamine receptor, the concentration for half-maximal inhibition (IC50) (in general, the concentration that inhibits the measured activity by half) was 4 nM. In addition, the pKa in data set [1] worked out at 8.2; in data set [2] it was 9.9. This compound registered a logD in data set [5] of 2.44.
On to `CN1CCc2cccc3c2[C@H]1Cc1ccc(O)c(O)c1-3` [APOMORPHINE], for which the Control came out at 48% in the data set with Rattus norvegicus [6] and 40% in the data set on Rattus norvegicus [7]. Moreover, it took a dose of 2.3 µmol/kg to reach the 50% effect level with Rattus norvegicus [8] (ED50).
For `CCCN(CCC)C1CCc2c(O)cccc2C1` (stereo not given) [5-OH-DPAT], the pKa in data set [1] turned out to be 9.4; in data set [2], 10.9. Also, the results for the Control in the data set with Rattus norvegicus [3] and with Rattus norvegicus [4] were 60% and 73%, respectively. In addition, the pH-dependent lipophilicity (logD) in data set [5] was found to be 1.53.
As for `CCCN1CCO[C@@H]2c3cccc(O)c3OC[C@H]21`, the values for the 50% inhibitory concentration (IC50) (on D(2) dopamine receptor; in data set [9]) were 2920 nM and 8900 nM, respectively. The pKa in data set [1] was 5.8; in [2] it was 10.2. Also, the Control in the data set with Rattus norvegicus [6] came out at 108%; in the data set with Rattus norvegicus [7] it was 110%. Further, the ED50 (as a rule, the midpoint of the dose-response relation) in the data set with Rattus norvegicus [10] was “inactive”. In addition, the logD in [5] was 1.93.
Consider `CCCN1CCO[C@@H]2c3cccc(O)c3CC[C@H]21`, for which the IC50 at D(2) dopamine receptor came out at 75 nM; in data set [9], 24 nM. Moreover, the pKa is 7.4 in data set [1] and 10.5 in data set [2]. Also, the Control with Rattus norvegicus [11] was 86%; in the data set with Rattus norvegicus [13], 101%. It took a dose of 7.5 mg/kg to reach the 50% effect level in the data set with Rattus norvegicus [12] (ED50). In data set [5], this compound gave a logD of 2.22.
On D(2) dopamine receptor, `CCCN1CCO[C@@H]2c3cc(O)ccc3OC[C@H]21` had an IC50 of 3070 nM. Besides, the pKa in data set [1] worked out at 6.1; in data set [2], 10.3. For the same compound, the Control with Rattus norvegicus [14] and in the data set with Rattus norvegicus [7] was 100% each time. In addition, the ED50 entry in the data set with Rattus norvegicus [10] was “inactive”. In addition, the logD in data set [5] is 1.97.
For the compound `CCCN1CCO[C@@H]2c3cc(O)ccc3CC[C@H]21` [NAXAGOLIDE], at D(2) dopamine receptor, the IC50 came out at 3 nM. The pKa in [1] amounted to 7.5; in data set [2], 10.9. In the data set on Rattus norvegicus [15], this compound had a 50% effective dose (ED50) of 0.5 µmol/kg. Further, the Control is 44% in the data set with Rattus norvegicus [11] and 67% with Rattus norvegicus [13]. In [5], this compound gave a logD of 2.09.
Regarding `CCCN(CCC)C1COc2ccc(O)cc2C1` (stereo not given), the pKa was determined as 8.1 in data set [1] and 9.6 in data set [2]. The compound also displayed a logD in [5] of 2.39.
